Data taken from ChEMBL document CHEMBL5335790, “Design, synthesis and biological evaluation of novel 2,4-thiazolidinedione derivatives able to target the human BAG3 protein” (Eur J Med Chem, 2023).
Active and inactive are the calls of the source. The calls are words filed in the database; no cut-off is given here.

Assays:
HD-MB03 [1] = assay: Induction of autophagy in human HD-MB03 cells assessed as autophagic vacuole formation at 20 uM incubated for 24 hrs by bright field imaging analysis; format: functional, cell-based
HD-MB03 [2] = assay: Sensitization of chemotherapy induced cytotoxicity against human HD-MB03 cells assessed as inhibition of cell growth at 10 uM incubated for 72 hrs in presence of 1 unit of vincristine, etoposide, cisplatin, cyclophosphamide by resazurin dye based analysis (reference value: 91.53 +/- 1.15%); format: functional
HD-MB03 [3] = assay: Sensitization of chemotherapy induced cytotoxicity against human HD-MB03 cells assessed as inhibition of cell growth at 5 uM incubated for 72 hrs in presence of 0.12 unit of vincristine, etoposide, cisplatin, cyclophosphamide by resazurin dye based analysis (reference value: 51.43 +/- 1.17%); format: functional
HD-MB03 [4] = assay: Cytotoxicity against human HD-MB03 cells assessed as inhibition of cell growth at 20 uM incubated for 72 hrs by resazurin dye based analysis relative to control; format: functional
Procedure, shortened: (§1)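 Resazurin viability in HD-MB03 cells, 2000/well, single-agent arm of the 6x6 matrix. Inhibitor was added 24 h after seeding, in a 6-point 2-fold series, duplicates, two independent experiments. After 72 h exposure, resazurin was added at 44 µM final for 3 h at 37 °C and fluorescence read at 590 nm. Viability normalized to 1 µM bortezomib and 0.5% DMSO controls.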

HD-MB03 [5] = assay: Cytotoxicity against human HD-MB03 cells assessed as inhibition of cell growth at 1.25 uM incubated for 72 hrs by resazurin dye based analysis relative to control; format: functional; procedure, shortened: as §1
HD-MB03 [6] = assay: Induction of autophagy in human HD-MB03 cells assessed as increase in LC3 green fluorescence at 20 uM incubated for 24 hrs by immunofluorescence analysis; format: functional, cell-based
Procedure, shortened: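 HD-MB03 cells transfected with a fluorescent LC3 plasmid, then treated 24 h later with 20 µM, alone or with chloroquine, for 24 h. Live cells stained 30 min with 50 nM LysoTracker Red and 10 µM Hoechst, then imaged by confocal microscopy. Fluorescence per field was expressed relative to DMSO control set to 1. Mean ± SD of three experiments; 2-way ANOVA.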

HD-MB03 [7] = assay: Induction of cell cycle arrest in human HD-MB03 cells assessed as accumulation of cells at G2/M phase at 10 uM incubated for 72 hrs by RNase/PI staining based cytofluorimetric analysis (reference value: 4.4%); format: functional
[8] = molecular target: T1, BAG family molecular chaperone regulator 3 (Homo sapiens, UniProt O95817); assay: Binding affinity to C-terminal His tagged human BAG3 transfected in HEK293T cells assessed as protein-ligand complex formation by measuring saturated protein magnetization via intermolecular spin-diffusion at 125 uM by STD NMR experiment
HD-MB03 [9] = assay: Induction of autophagy in human HD-MB03 cells assessed as autophagic vacuole formation in presence of chloroquine at 20 uM incubated for 24 hrs by bright field imaging analysis; format: functional, cell-based
HD-MB03 [10] = assay: Cytotoxicity against human HD-MB03 cells assessed as inhibition of cell growth at 5 uM incubated for 72 hrs by resazurin dye based analysis relative to control; format: functional; procedure, shortened: as §1
HD-MB03 [11] = assay: Sensitization of chemotherapy induced cytotoxicity against human HD-MB03 cells assessed as inhibition of cell growth at 1.25 uM incubated for 72 hrs in presence of 1 unit of vincristine, etoposide, cisplatin, cyclophosphamide by resazurin dye based analysis (reference value: 91.53 +/- 1.15%); format: functional
HD-MB03 [12] = assay: Sensitization of chemotherapy induced cytotoxicity against human HD-MB03 cells assessed as inhibition of cell growth at 2.5 uM incubated for 72 hrs in presence of 1 unit of vincristine, etoposide, cisplatin, cyclophosphamide by resazurin dye based analysis (reference value: 91.53 +/- 1.15%); format: functional
HD-MB03 [13] = assay: Antiproliferative activity against human HD-MB03 cells assessed as cell growth inhibition incubated for 72 hrs by resazurin dye based analysis; format: functional
Procedure, shortened: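 Cells seeded at 2000/well, treated 24 h later with compounds in a 6-point 2-fold dose series, duplicate wells, two independent experiments. After 72 h, resazurin was added at 44 µM final for 3 h at 37 °C and fluorescence was read at 590 nm. Viability was normalized to 1 µM bortezomib (positive) and 0.5% DMSO (negative) controls. GI50 is the mean ± SEM of dose-response curves.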

HD-MB03 [14] = assay: Sensitization of chemotherapy induced cytotoxicity against human HD-MB03 cells assessed as inhibition of cell growth at 20 uM incubated for 72 hrs in presence of 0.5 unit of vincristine, etoposide, cisplatin, cyclophosphamide by resazurin dye based analysis (reference value: 83.74+/- 0.54%); format: functional
HD-MB03 [15] = assay: Induction of apoptosis in human HD-MB03 cells assessed as membrane blebbing at 20 uM incubated for 24 hrs in presence of chloroquine by bright field imaging analysis; format: functional, cell-based
HD-MB03 [16] = assay: Sensitization of chemotherapy induced cytotoxicity against human HD-MB03 cells assessed as inhibition of cell growth at 10 uM incubated for 72 hrs in presence of 0.25 unit of vincristine, etoposide, cisplatin, cyclophosphamide by resazurin dye based analysis (reference value: 73.44 +/- 0.92%); format: functional
HD-MB03 [17] = assay: Sensitization of chemotherapy induced cytotoxicity against human HD-MB03 cells assessed as inhibition of cell growth at 20 uM incubated for 72 hrs in presence of 0.12 unit of vincristine, etoposide, cisplatin, cyclophosphamide by resazurin dye based analysis (reference value: 51.43 +/- 1.17%); format: functional
HD-MB03 [18] = assay: Induction of apoptosis in human HD-MB03 cells at 20 uM by Annexin V-FITC/PI staining based cytofluorimetric analysis; format: functional, cell-based; details: time 48-72 hrs, TDE = time-dependent effect
Procedure, shortened: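 HD-MB03 cells treated with 20 µM, then stained with annexin V-FITC and PI and analysed by flow cytometry. Mean ± SEM of three independent experiments; 2-way ANOVA with Tukey correction.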

HD-MB03 [19] = assay: Sensitization of chemotherapy induced cytotoxicity against human HD-MB03 cells assessed as inhibition of cell growth at 10 uM incubated for 72 hrs in presence of 0.12 unit of vincristine, etoposide, cisplatin, cyclophosphamide by resazurin dye based analysis (reference value: 51.43 +/- 1.17%); format: functional
HD-MB03 [20] = assay: Sensitization of chemotherapy induced cytotoxicity against human HD-MB03 cells assessed as inhibition of cell growth at 1.25 uM incubated for 72 hrs in presence of 2 unit of vincristine, etoposide, cisplatin, cyclophosphamide by resazurin dye based analysis (reference value: 97.7 +/- 1.3%); format: functional
[21] = molecular target: T1, BAG family molecular chaperone regulator 3; assay: Binding affinity to C-terminal His tagged human BAG3 transfected in HEK293T cells assessed as intermolecular nuclear overhauser effect mediated protein magnetization at 125 uM by waterLOGSY experiment; format: cell-based
Procedure, shortened: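 Ligand-observed NMR in 50 mM sodium phosphate pH 7.8, 150 mM NaCl, 0.04% NaN3, 1.3% DMSO-d6, 5% D2O. Compound at 125 µM with 5 µM BAG3-His (HEK-293T expressed, purified by IMAC and SEC), each also run without protein. WaterLOGSY used 240 scans, 1.5 s mixing and water inversion at 4.7 ppm. STD used 256 scans with protein saturation at 0.4 ppm.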

T1 sequence (O95817 whole entry, the tested form may be a part): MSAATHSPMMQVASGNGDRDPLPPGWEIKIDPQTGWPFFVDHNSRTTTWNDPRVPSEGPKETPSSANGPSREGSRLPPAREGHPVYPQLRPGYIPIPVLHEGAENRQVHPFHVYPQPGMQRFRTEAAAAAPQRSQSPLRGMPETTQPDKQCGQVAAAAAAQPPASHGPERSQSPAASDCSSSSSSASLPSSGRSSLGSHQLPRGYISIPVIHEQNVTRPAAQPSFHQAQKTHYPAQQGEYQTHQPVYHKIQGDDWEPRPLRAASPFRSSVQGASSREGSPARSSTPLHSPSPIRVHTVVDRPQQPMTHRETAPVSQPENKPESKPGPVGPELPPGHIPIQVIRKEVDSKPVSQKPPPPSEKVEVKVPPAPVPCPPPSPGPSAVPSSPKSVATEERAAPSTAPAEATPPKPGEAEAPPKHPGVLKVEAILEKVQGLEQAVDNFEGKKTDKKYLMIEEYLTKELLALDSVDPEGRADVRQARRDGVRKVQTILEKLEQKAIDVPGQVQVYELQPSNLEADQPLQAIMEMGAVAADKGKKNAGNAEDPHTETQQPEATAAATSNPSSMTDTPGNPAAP

In the case of CC(C(=O)N1CCOCC1)N1C(=O)S/C(=C\c2cccc(O)c2O)C1=O (racemic), the Activity (HD-MB03 [1]) is reported as “Active”, the inhibition at 10 µM (HD-MB03 [2]) is reported as 92% and the inhibition at 5 µM (HD-MB03 [3]) is reported as 62.3%. The inhibition at 20 µM (HD-MB03 [4]) was 52.9%, the inhibition at 1.25 µM (HD-MB03 [5]) was -11.8% and the Activity (HD-MB03 [6]) was “Active”. For the same compound, the Activity (HD-MB03 [7]) was 1.2%, the Activity [8] was “Active” and the Activity (HD-MB03 [9]) was “inactive”. It also gave an inhibition at 5 µM (HD-MB03 [10]) of 3%, an inhibition at 1.25 µM (HD-MB03 [11]) of 93.1% and an inhibition at 2.5 µM (HD-MB03 [12]) of 92%. For the same compound, the GI50 (HD-MB03 [13]) was 11.2 µM, the inhibition at 20 µM (HD-MB03 [14]) was 87.7% and the Activity (HD-MB03 [15]) was “Active”. For the same compound, the inhibition at 10 µM (HD-MB03 [16]) was 82.2%, the inhibition at 20 µM (HD-MB03 [17]) was 75% and the Activity (HD-MB03 [18]) was “Tde”. For the same compound, the inhibition at 10 µM (HD-MB03 [19]) was 75.8%, the inhibition at 1.25 µM (HD-MB03 [20]) was 96.6% and the Activity [21] was “Active”.
